The target in test [1] is T1, Ectonucleotide pyrophosphatase/phosphodiesterase family member 1 (Homo sapiens) (UniProt P22413).
T1 sequence (whole entry): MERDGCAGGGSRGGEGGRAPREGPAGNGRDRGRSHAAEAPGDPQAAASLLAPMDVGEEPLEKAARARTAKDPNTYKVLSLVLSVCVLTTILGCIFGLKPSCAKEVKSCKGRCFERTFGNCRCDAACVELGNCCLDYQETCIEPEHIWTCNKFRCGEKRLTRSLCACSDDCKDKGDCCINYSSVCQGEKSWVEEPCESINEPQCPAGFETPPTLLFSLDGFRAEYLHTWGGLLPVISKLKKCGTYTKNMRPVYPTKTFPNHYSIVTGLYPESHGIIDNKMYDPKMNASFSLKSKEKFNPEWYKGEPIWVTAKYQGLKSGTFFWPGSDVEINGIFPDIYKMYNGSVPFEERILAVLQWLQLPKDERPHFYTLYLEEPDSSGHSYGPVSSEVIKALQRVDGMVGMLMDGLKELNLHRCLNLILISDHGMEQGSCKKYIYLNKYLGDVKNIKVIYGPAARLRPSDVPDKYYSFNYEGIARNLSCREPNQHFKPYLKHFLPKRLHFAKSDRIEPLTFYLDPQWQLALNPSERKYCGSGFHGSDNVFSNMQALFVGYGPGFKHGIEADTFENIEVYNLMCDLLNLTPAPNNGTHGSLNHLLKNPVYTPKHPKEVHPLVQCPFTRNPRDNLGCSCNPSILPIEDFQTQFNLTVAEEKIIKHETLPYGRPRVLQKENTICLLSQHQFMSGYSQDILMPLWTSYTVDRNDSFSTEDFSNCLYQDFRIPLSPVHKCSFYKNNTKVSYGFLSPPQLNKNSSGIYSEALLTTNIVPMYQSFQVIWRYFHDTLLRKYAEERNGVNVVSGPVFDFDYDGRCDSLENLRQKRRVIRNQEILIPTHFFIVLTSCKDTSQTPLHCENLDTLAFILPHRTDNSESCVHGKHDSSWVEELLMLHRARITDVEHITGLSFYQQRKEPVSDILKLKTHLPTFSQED
Nature of the test: Inhibition of human NPP1 expressed in African green monkey COS7 cell membranes pre-incubated for 10 mins before pNP-TMP substrate addition and further incubated for 15 mins by colorimetric method relative to untreated control. More on the design: concentration or dose not given beside the values. The method in brief: (§1)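 Single-point screen at 100 µM test compound, added from a 1 mM stock in 10% DMSO. Buffer was 50 mM Tris-HCl, 5 mM MgCl2, 0.1 mM ZnCl2, pH 9.5, at 37 °C. pNP-TMP substrate was 400 µM for NPP1, 500 µM for NPP2, 600 µM for NPP3. Absorbance at 405 nm was read before and after substrate addition. Percent inhibition was determined in triplicate.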

Test [2] has as its target T2, Ectonucleotide pyrophosphatase/phosphodiesterase family member 3 (Homo sapiens) (UniProt O14638).
T2 sequence (whole entry): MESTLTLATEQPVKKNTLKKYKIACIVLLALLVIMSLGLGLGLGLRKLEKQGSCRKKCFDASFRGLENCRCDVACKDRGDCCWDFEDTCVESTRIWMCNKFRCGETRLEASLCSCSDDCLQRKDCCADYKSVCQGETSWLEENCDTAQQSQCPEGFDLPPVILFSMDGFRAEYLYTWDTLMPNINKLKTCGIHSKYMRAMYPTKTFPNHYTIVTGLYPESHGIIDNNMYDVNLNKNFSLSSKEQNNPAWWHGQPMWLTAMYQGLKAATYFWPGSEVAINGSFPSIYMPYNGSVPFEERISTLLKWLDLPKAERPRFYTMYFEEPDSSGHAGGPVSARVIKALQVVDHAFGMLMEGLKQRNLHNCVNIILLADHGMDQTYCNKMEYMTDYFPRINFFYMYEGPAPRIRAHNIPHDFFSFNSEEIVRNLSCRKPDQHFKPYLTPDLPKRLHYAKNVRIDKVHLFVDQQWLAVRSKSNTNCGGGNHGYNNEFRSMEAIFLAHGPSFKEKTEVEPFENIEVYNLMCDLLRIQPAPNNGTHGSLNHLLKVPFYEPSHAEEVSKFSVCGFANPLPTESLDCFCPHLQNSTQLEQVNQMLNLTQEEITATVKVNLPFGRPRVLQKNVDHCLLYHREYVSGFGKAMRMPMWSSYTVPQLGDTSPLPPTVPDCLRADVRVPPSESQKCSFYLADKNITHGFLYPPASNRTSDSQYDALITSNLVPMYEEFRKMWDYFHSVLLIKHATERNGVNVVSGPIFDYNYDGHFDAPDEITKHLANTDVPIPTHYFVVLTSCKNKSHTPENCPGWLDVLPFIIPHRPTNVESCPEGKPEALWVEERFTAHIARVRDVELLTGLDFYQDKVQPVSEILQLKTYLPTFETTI
The experiment in a line: Inhibition of human NPP3 expressed in African green monkey COS7 cell membranes pre-incubated for 10 mins before pNP-TMP substrate addition and further incubated for 15 mins by colorimetric method relative to untreated control. More on the design: concentration or dose not given beside the values. Put shortly: as §1

Test [3] deals with T3, Autotaxin (Homo sapiens, UniProt Q13822). Nature of the test: Inhibition of human NPP2 expressed in African green monkey COS7 cell membranes pre-incubated for 5 mins before pNP-TMP substrate addition and further incubated for 35 mins by colorimetric method relative to untreated control. More on the design: concentration or dose not given beside the values. Put shortly: as §1

Test [4] has as its target T3, Autotaxin. Nature of the test: Inhibition of human NPP2 expressed in African green monkey COS7 cell membranes pre-incubated for 5 mins before pNP-TMP substrate addition and further incubated for 35 mins by colorimetric method. The method in brief:
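Colorimetric assay in 50 mM Tris-HCl, 5 mM MgCl2, 0.1 mM ZnCl2, pH 9.5, at 37 °C. Enzyme amounts: NPP1 35 ng, NPP2 338 ng, NPP3 37 ng. Pre-read at 405 nm was taken, then pNP-TMP was added: 400 µM for NPP1, 500 µM for NPP2, 600 µM for NPP3. A second 405 nm read followed. Runs were in triplicate. IC50 came from serial dilutions by non-linear curve fitting.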

Test [5] has as its target T2, Ectonucleotide pyrophosphatase/phosphodiesterase family member 3 (Homo sapiens). Nature of the test: Potency index, ratio of IC50 for suramin to IC50 for test compound for inhibition of human NPP3 expressed in African green monkey COS7 cell membranes pre-incubated for 10 mins before pNP-TMP substrate addition and further incubated for 15 mins by colorimetric method.

Test [6] has as its target T4, Ectonucleotide pyrophosphatase/phosphodiesterase family member 3 (Homo sapiens, UniProt O14638).
T4 sequence (O14638 whole entry): T2 sequence (whole entry)
Nature of the test: Inhibition of human NPP3 expressed in African green monkey COS7 cell membranes pre-incubated for 10 mins before pNP-TMP substrate addition and further incubated for 15 mins by colorimetric method.

The structures appear in SMILES notation.

As usually defined, the inhibition is the change of the read-out against control, counted positive when it falls. Turning to `Cc1ccc(S(=O)(=O)Oc2ccc(NC(=O)C3CCCCC3)cc2)cc1`, the figures for the inhibition (in test [1]; in test [2]; at Autotaxin [3]) were 43%, 39% and 27%, respectively.

For `CC(C)c1cc(C(C)C)c(S(=O)(=O)Oc2ccc(NC(=O)C3CCCCCCC3)cc2)c(C(C)C)c1`, the inhibition was found to be 30% in test [1], 30% in test [2] and 46% against Autotaxin [3].

As for `CC(C)c1cc(C(C)C)c(S(=O)(=O)Oc2ccc(NC(=O)C3CCCCCC3)cc2)c(C(C)C)c1`, the inhibition in test [1] came to 29%; in test [2], 37%; at Autotaxin [3], 23%.

With `CC(C)(C)c1ccc(S(=O)(=O)Oc2ccc(NC(=O)C3CCCCCCC3)cc2)cc1`, the figures for the inhibition (in test [1]; in test [2]; at Autotaxin [3]) were 40%, 46% and 49%, respectively.

The IC50 is the concentration that inhibits the measured activity by half. As to `O=C(Nc1ccc(OS(=O)(=O)c2ccc(C(F)(F)F)cc2)cc1)C1CCCCCCC1`, the IC50 stood at 679 nM against Autotaxin [4] and 214 nM in test [6]. The Ratio IC50 in test [5] turned out to be 6. This molecule also came in with an inhibition in test [1] of 29%.

For the origin of these results see ChEMBL document CHEMBL4340558, “Synthesis, biological evaluation, and molecular docking study of sulfonate derivatives as nucleotide pyrophosphatase/phosphodiesterase (NPP) inhibitors” (Bioorg Med Chem, 2019).
